One assay deals with Leishmania mexicana. As to the kind of experiment: Antileishmanial activity against Leishmania mexicana MNYC/BZ/62/M379 amastigotes after 48 hrs by alamar blue assay. It counts as functional, organism-based. A digest of the protocol: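 Axenic L. mexicana MNYC/BZ/62/M379 amastigotes kept at 33 °C under CO2 in Schneider's Drosophila medium with 20% FBS and 0.3% gentamycin. Alamar Blue fluorescence read-out.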
Background: Resazurin is reduced to fluorescent resorufin, in cell work by metabolically active cells.

The subject of a further assay is HEK293. Nature of the assay: Cytotoxicity against HEK293 cells after 16 hrs by alamar blue assay. It counts as cell-based, Homo sapiens. Summed up: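 HEK293T cells grown in DMEM-based medium with 10% newborn bovine serum at 37 °C, 5% CO2. Doubling dilutions of compound added for 16 h, then resazurin added. Fluorescence read at emission 590 nm after a further 24 h.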

The subject of assay [1] is Trypanosoma brucei brucei. As to the kind of experiment: Antitrypanosomal activity against Trypanosoma brucei brucei 427 after 48 hrs by alamar blue assay. It counts as functional, organism-based.
In another assay the test system is Leishmania major. Nature of the assay: Antileishmanial activity against Leishmania major Friedlin promastigotes after 48 hrs by alamar blue assay. It counts as functional, organism-based. Summed up:
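L. major Friedlin promastigotes grown in HOMEM with 10% FBS at 25 °C. Alamar Blue fluorescence assay in 96-well plates. 3–6 independent experiments unless noted.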

In assay [2] the test system is Trypanosoma brucei brucei. Nature of the assay: Antitrypanosomal activity against diminazene-resistant Trypanosoma brucei brucei deltaTbat1-KO after 48 hrs by alamar blue assay. It counts as functional, organism-based.
Assay [3] deals with Trypanosoma brucei brucei. As to the kind of experiment: Antitrypanosomal activity against multidrug-resistant Trypanosoma brucei brucei B48 after 48 hrs by alamar blue assay. It counts as functional, organism-based. Conditions: B48, 48 h.
[4] abbreviates: Leishmania mexicana, MNYC/BZ/62/M379, 48 h, read-out: EC50.
Where [5] appears, read: Homo sapiens, HEK293, 16 h, read-out: EC50.
Setting [6] is: Trypanosoma brucei, 427, 48 h, read-out: EC50.
[7] abbreviates: Leishmania major, Friedlin, 48 h, read-out: EC50.

For orientation: EC50 means the concentration needed to bring the measured effect to its halfway point. `COc1cc(/C=C/C(=O)CC(=O)/C=C/c2ccc(OC(=O)c3ccccc3)cc2)ccc1OC(=O)c1ccccc1`: the EC50 result (with Leishmania mexicana; with HEK293 (hek293); in assay [1]; in the assay with Leishmania major) was “ND(Insoluble)” throughout.
As to `COc1cc(/C=C/C(=O)CC(=O)/C=C/c2ccc(OC(=O)c3ccccc3)c(OC)c2)ccc1OC(=O)c1ccccc1`, the 50% effective concentration (EC50) result (in the assay with Leishmania mexicana; in the assay on HEK293 (hek293); in assay [1]; with Leishmania major) was “ND(Insoluble)” throughout.
Turning to `COc1cc(/C=C/C(=O)CC(=O)/C=C/c2ccc(O)cc2)ccc1OC(=O)c1ccccc1`, the EC50 in the assay with Leishmania mexicana (setting [4]) was more than 100 µM; in assay [2] it was 1.6 µM; in the assay with HEK293 (setting [5]) it was 370 µM; in assay [1] (setting [6]) it was 1.2 µM; with Leishmania major (setting [7]), 42 µM; in assay [3] it was 4.7 µM.
Consider `COc1cc(/C=C/C(=O)CC(=O)/C=C/c2ccc(OCCO)c(OC)c2)ccc1O`, for which the EC50 is 30 µM in the assay with Leishmania mexicana (setting [4]); 2.9 µM in assay [2]; 25 µM in the assay on HEK293 (setting [5]); 2.9 µM in assay [1] (setting [6]); 22 µM with Leishmania major (setting [7]); 1.8 µM in assay [3].
On to `CCCOc1ccc(/C=C/C(=O)CC(=O)/C=C/c2ccc(OCCC)c(OC)c2)cc1OC`, for which the concentration giving a half-maximal response (EC50) in the assay on Leishmania mexicana (setting [4]) is 34 µM; in assay [2], 1.8 µM; in the assay on HEK293 (setting [5]) it was more than 500 µM; in assay [1] (setting [6]), 1.3 µM; in the assay on Leishmania major (setting [7]), 28 µM; in assay [3], 1.6 µM.
As for `COc1cc(CCC(=O)CC(O)CCc2ccc(O)c(OC)c2)ccc1O` (centres undefined) [HEXAHYDROCURCUMIN], the half-maximal effective concentration (EC50) with Leishmania mexicana (setting [4]) was more than 100 µM; in assay [2], 38 µM; in the assay with HEK293 (setting [5]), 370 µM; in assay [1] (setting [6]) it was 17 µM; in the assay on Leishmania major (setting [7]), more than 100 µM; in assay [3] it was 5.9 µM.
For `O=C(/C=C/c1ccc(O)cc1)CC(=O)/C=C/c1ccc(OC(=O)c2ccccc2)cc1`, the half-maximal effective concentration (EC50) in the assay on Leishmania mexicana (setting [4]) is more than 100 µM; in assay [2], 10 µM; in the assay on HEK293 (setting [5]), 270 µM; in assay [1] (setting [6]), 4.1 µM; with Leishmania major (setting [7]), 60 µM; in assay [3], 12 µM.
Consider `N=C(N)c1ccc(OCCCCCOc2ccc(C(=N)N)cc2)cc1` [PENTAMIDINE], for which the values for the EC50 (with Leishmania mexicana (setting [4]); in the assay on Leishmania major (setting [7]); in assay [3]) were 16 µM, 3.8 µM and 0.67 µM, respectively.
As for `O=C(/C=C/CCc1ccc(O)c(O)c1)CCc1ccc(O)c(O)c1` [DEHYDROHIRSUTANONOL], the EC50 is 17 µM in the assay with Leishmania mexicana (setting [4]); 3.2 µM in assay [2]; 220 µM in the assay on HEK293 (setting [5]); 2.5 µM in assay [1] (setting [6]); more than 100 µM in the assay on Leishmania major (setting [7]).
Turning to `COc1cc(CCC(O)CC(O)CCc2ccc(O)c(OC)c2)ccc1O` (centres undefined) [OCTAHYDROCURCUMIN], the EC50 with Leishmania mexicana (setting [4]) was more than 100 µM; in assay [2], 61 µM; in assay [1] (setting [6]), 78 µM; in the assay with Leishmania major (setting [7]) it was more than 100 µM; in assay [3] it was more than 100 µM.
For `COc1cc(CC/C=C/C(=O)CCc2ccc(OC(C)=O)c(OC)c2)ccc1OC(C)=O`, the concentration for a half-maximal effect (EC50) in the assay on Leishmania mexicana (setting [4]) came to 35 µM; in assay [2], 0.042 µM; in the assay with HEK293 (setting [5]), 30 µM; in assay [1] (setting [6]), 0.052 µM; with Leishmania major (setting [7]), 7.8 µM; in assay [3], 0.021 µM.
Regarding `COc1ccc(CCC(=O)CC(O)CCc2ccc(OC)c(OC)c2)cc1OC` (centres undefined), the EC50 was more than 100 µM in the assay on Leishmania mexicana (setting [4]), 370 µM in the assay with HEK293 (setting [5]) and 41 µM in the assay with Leishmania major (setting [7]).
Consider `COc1cc(CCC(=O)CC(=O)CCc2ccc(O)cc2)ccc1O` [TETRAHYDRODEMETHOXYCURCUMIN], for which the EC50 was more than 50 µM with Leishmania mexicana (setting [4]); 34 µM in assay [2]; 22 µM in assay [1] (setting [6]); more than 100 µM with Leishmania major (setting [7]); 18 µM in assay [3].
As for `O=C(/C=C/c1ccc(OC(=O)c2ccccc2)cc1)CC(=O)/C=C/c1ccc(OC(=O)c2ccccc2)cc1`, the 50% effective concentration (EC50) entry (with Leishmania mexicana; in the assay with HEK293 (hek293); in assay [1]; with Leishmania major) was “ND(Insoluble)” throughout.
